Assay results published in PMC8898323 (ChemMedChem, 2021).
“Also recorded” adds a separate entry of the source. Where two headings read alike, the source gives them in different places.

Tests used:
hMGL = molecular target: T1, hMGL (Homo sapiens, UniProt Q99685); assay: Fluorescence-based hMGL inhibition counterscreen; type: biochemical; details: for hMGL inhibition, result in words: inactive tested at 1uM
T1 sequence (Q99685 1-303): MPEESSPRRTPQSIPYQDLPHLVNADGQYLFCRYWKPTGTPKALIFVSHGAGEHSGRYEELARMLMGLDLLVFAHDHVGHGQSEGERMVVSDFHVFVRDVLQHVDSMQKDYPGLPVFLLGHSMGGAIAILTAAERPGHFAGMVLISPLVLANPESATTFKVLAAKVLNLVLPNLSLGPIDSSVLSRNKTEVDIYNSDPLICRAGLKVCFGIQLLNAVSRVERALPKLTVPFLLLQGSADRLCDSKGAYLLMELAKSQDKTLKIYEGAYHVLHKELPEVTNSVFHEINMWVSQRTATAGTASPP

hABHD6 = molecular target: T2, hABHD6 (Homo sapiens, UniProt Q9BV23); assay: Fluorescence-based hABHD6 inhibition assay; type: biochemical; details: for fold loss in potency for ABHD6: versus the comparator analog named in the text; for inhibition at 10 µM: read-out: % inhibition hABHD6; for hABHD6 inhibition, result in words: words in table or text, table footnote c: inactive tested at 1uM
T2 sequence (Q9BV23 1-337): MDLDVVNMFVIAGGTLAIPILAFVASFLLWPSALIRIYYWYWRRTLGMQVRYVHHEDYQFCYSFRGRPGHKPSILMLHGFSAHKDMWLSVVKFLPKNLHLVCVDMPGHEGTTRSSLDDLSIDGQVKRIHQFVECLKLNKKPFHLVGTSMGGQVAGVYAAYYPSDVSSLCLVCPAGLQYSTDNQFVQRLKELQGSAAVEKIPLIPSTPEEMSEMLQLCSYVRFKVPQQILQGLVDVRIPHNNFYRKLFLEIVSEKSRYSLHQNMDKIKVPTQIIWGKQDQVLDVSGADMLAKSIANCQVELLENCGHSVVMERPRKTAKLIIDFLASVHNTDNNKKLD

hFAAH = molecular target: T3, hFAAH (Homo sapiens, UniProt O00519); assay: Fluorescence-based hFAAH inhibition counterscreen; type: biochemical; details: for hFAAH inhibition, result in words: inactive tested at 1uM
T3 sequence (O00519 1-579): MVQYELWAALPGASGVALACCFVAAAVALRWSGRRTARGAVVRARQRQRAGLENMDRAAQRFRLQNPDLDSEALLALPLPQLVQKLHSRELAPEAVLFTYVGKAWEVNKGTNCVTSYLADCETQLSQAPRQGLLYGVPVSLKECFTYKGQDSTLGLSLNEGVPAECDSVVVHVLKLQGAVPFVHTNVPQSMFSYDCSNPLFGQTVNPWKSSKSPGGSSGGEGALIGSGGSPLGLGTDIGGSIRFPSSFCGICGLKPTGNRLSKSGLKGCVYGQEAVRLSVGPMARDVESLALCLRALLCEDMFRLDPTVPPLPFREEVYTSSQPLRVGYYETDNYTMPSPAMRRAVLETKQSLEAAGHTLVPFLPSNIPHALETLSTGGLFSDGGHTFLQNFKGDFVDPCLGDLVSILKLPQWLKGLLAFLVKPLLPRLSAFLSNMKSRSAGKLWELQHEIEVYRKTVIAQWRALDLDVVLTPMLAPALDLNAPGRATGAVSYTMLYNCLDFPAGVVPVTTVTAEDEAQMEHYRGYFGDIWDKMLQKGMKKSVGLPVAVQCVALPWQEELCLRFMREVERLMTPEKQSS

[1] = test system: rat retina (AMPA excitotoxicity); details: cited from earlier work
[2] = Metabolic stability in human liver microsomes; type: in vitro ADME; details: NADPH
Outline: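 Inhibitor pre-incubated at 37 °C with liver microsomal protein of the given species. Reaction started with NADPH, or buffer as control. Proteins precipitated, then parent remaining measured by LC-MS/MS in SRM mode to give t1/2.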

[3] = Cassette pharmacokinetics in brain and plasma, male CD-1 mice; type: in vivo, mouse; details: for concentration at 15 min: iv; for concentration at 30 min / concentration at 60 min: po
Outline: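 Male CD-1 mice (25–30 g), cassette dosing: single iv dose of 2 mg/kg and oral dose of 8 mg/kg per compound. Plasma and brain taken 15 min after iv, and 30 and 60 min after oral dosing, n = 3 per time point. Flash-frozen tissue extracted and quantified by LC-MS/MS (SRM) with internal standards.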

ABHD6 = details: read-out: IC50 ABHD6; activity-based protein profiling (ABPP) assay; ref 22b; cited from earlier work
[4] = read-out: IC50 (nM) ± SEM hMGL, triplicate, eight concentrations
[5] = male, CD-1, mouse, brain, 8 mg/kg
[6] = male, CD-1, mouse, plasma, 8 mg/kg

Which IC50 (hMGL) does the source give for N#Cc1cccc(OC(=O)N2CC(OC(c3ccc(F)cc3)c3ccc(F)cc3)C2)c1 [5a, 3-Cyanophenyl 3-(bis(4-fluorophenyl)methoxy)azetidine-1-carboxylate] here?
Its IC50 is 66.1 ± 2.4 nM.

What about the “fold loss in potency for ABHD6” value (hABHD6) of the same compound?
The value was “about 2 fold”.

What about the inhibition at 0.1 µM (hFAAH; read-out: % inhibition hFAAH) of the same compound?
Its inhibition at 0.1 µM is 33%.

For O=C(OC(C(F)(F)F)C(F)(F)F)N1CC(OC(c2ccc(F)cc2)c2ccc(F)cc2)C1 [6b, 1,1,1,3,3,3-Hexafluoropropan-2-yl 3-(bis(4-fluorophenyl)methoxy)azetidine-1-carboxylate], which IC50 (hMGL) is on record?
Its IC50 is 6.4 ± 1.5 nM.

What about the “fold loss in potency for ABHD6” value (hABHD6) of the same compound?
The value was “about 2 fold”.

What about the “hFAAH inhibition, result in words” value (hFAAH) of the same compound?
Its value is “inactive”.

With CN(C1CN(C(=O)OC(C(F)(F)F)C(F)(F)F)C1)C(c1ccc(F)cc1)c1ccc(F)cc1 [9d, 1,1,1,3,3,3-Hexafluoropropan-2-yl 3-((bis(4-fluorophenyl)methyl) (methyl)amino) azetidine-1-carboxylate] as the compound, how does the IC50 (hMGL; [4]) read?
The IC50 was 83.5 ± 1.8 nM.

And the “hFAAH inhibition, result in words” value (hFAAH)?
Its value is “inactive”.

With O=C(OC(C(F)(F)F)C(F)(F)F)N1CC(C(c2ccccc2)c2ccccc2)C1 [10d, 1,1,1,3,3,3-Hexafluoropropan-2-yl 3-benzhydrylazetidine-1-carboxylate] as the compound, how does the IC50 (hMGL; [4]) read?
Its IC50 is 348 ± 7.5 nM.

And the inhibition at 10 µM (hABHD6)?
The inhibition at 10 µM was 37%.

What about the “hABHD6 inhibition, result in words” value (hABHD6) of the same compound?
The value was “practically inactive”.

And the “hFAAH inhibition, result in words” value (hFAAH)?
The value was “inactive”.

For O=C(OC(C(F)(F)F)C(F)(F)F)N1CCc2ccccc2C1 [14a, 1,1,1,3,3,3-Hexafluoropropan-2-yl 3,4-dihydroisoquinoline-2(1H)-carboxylate], which “hMGL inhibition, result in words” value (hMGL) is on record?
The value was “lacked activity; also recorded: inactive”.

What about the “hFAAH inhibition, result in words” value (hFAAH) of the same compound?
The value was “lacked activity; also recorded: inactive^c”.

For O=C(O[C@H](CO)C(F)(F)F)N1CCc2c(Br)cccc2C1 [14j, (R)-1,1,1-trifluoro-3-hydroxypropan-2-yl 5-bromo-3,4-dihydroisoquinoline-2(1H)-carboxylate], which “hMGL inhibition, result in words” value (hMGL) is on record?
Its value is “inactive”.

And the inhibition at 10 µM (hABHD6)?
The inhibition at 10 µM was 35%.

What about the “hABHD6 inhibition, result in words” value (hABHD6) of the same compound?
The value was “practically inactive”.

And the “hFAAH inhibition, result in words” value (hFAAH)?
The value was “inactive”.

For O=C(OC(C(F)(F)F)C(F)(F)F)N1Cc2ccc(OCCN3CCOCC3)cc2C1 [22f, 1,1,1,3,3,3-Hexafluoropropan-2-yl 5-(2-morpholinoethoxy)isoindoline-2-carboxylate], which AMPA-induced glia activation ([1]; rat retina) is on record?
Its AMPA-induced glia activation is “attenuated”.

What about the retina neuroprotection ([1]; rats, AMPA excitotoxicity) of the same compound?
The retina neuroprotection was “dose-dependent retina neuroprotection”.

What about the “Microsomes t1/2 min Human” value [2] of the same compound?
The value was “most stable”.

What about the “hMGL inhibition, result in words” value (hMGL) of the same compound?
Its value is “inactive”.

And the “brain permeability, result in words” value ([3]; comparing brain and plasma levels after iv administration at 15 min)?
The value was “brain permeable”.

And the Kp at 15 min ([3]; male, CD-1, mouse, brain, intravenous, 2 mg/kg)?
Its Kp at 15 min is 1.2.

What about the concentration at 15 min ([3]; male, CD-1, mouse, brain, 2 mg/kg) of the same compound?
The concentration at 15 min was 735 ± 56 ng/g.

What about the concentration at 30 min [3, 5] of the same compound?
The concentration at 30 min was 248 ± 89 ng/g.

And the concentration at 60 min [3, 5]?
Its concentration at 60 min is 227 ± 95 ng/g.

What about the concentration at 15 min ([3]; male, CD-1, mouse, plasma, 2 mg/kg) of the same compound?
Its concentration at 15 min is 0.633 ± 0.046 µg/mL.

What about the bioavailability ([3]; male, CD-1, mouse, plasma, oral, 8 mg/kg) of the same compound?
Its bioavailability is 28%.

And the concentration at 30 min [3, 6]?
Its concentration at 30 min is 0.18 ± 0.072 µg/mL.

And the concentration at 60 min [3, 6]?
The concentration at 60 min was 0.14 ± 0.031 µg/mL.

What about the “hFAAH inhibition, result in words” value (hFAAH) of the same compound?
The value was “inactive^f”.

Which “hMGL inhibition, result in words” value (hMGL) does the source give for O=C(OC(C(F)(F)F)C(F)(F)F)N1Cc2ccc(OCCN3CCCCC3)cc2C1 [22j, 1,1,1,3,3,3-Hexafluoropropan-2-yl 5-(2-(piperidin-1-yl)ethoxy)isoindoline-2-carboxylate] here?
The value was “inactive”.

What about the inhibition at 1 µM (hFAAH; read-out: % inhibition hFAAH) of the same compound?
Its inhibition at 1 µM is 71%.

With CC1(C)C2C(=O)N(OC(=O)N3CCc4c(Br)cccc4C3)C(=O)C21 (centres unmarked) [25b, 6,6-Dimethyl-2,4-dioxo-3-azabicyclo[3.1.0]hexan-3-yl 5-bromo-3,4-dihydro isoquinoline-2(1H)-carboxylate] as the compound, how does the “hMGL inhibition, result in words” value (hMGL) read?
The value was “inactive”.

And the “fold loss in potency for ABHD6” value (hABHD6)?
The value was 2 fold.

And the “hFAAH inhibition, result in words” value (hFAAH)?
The value was “inactive”.
